Data: ChEMBL document CHEMBL4673305, “Azodyrecins A-C: Azoxides from a Soil-Derived Streptomyces Species” (J Nat Prod, 2020)
Activity calls are given as the source filed them. The calls are words filed in the database; no cut-off is given here.

Experiments:
[1] = Toxicity in Artemia salina assessed as mortality at 10 ug/ml after 24 hrs by Meyer method; conditions: at 10 µg/mL
In short: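 Brine shrimp test after Meyer, modified. Artemia salina eggs were hatched in artificial seawater. Tubes held 30–40 nauplii in 4.95 mL seawater, plus 50 µL DMSO solution of compound (final 10 µg/mL). Elaiophylin was the positive control and DMSO alone the negative control. Mortality was scored after 24 h.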

HL-60 = test: Cytotoxicity against human HL-60 cells assessed as reduction in cell viability after 48 hrs by AlamarBlue assay; assay type: functional, cell-based
In short: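 HL-60 cells grown at 37 °C, 5% CO2, seeded at 2 x 10⁵ cells/mL. Compound in DMSO was dispensed acoustically at 10 concentrations (top 10 µM, 1:2 dilutions). After 48 h, AlamarBlue was added for a further 5 h and fluorescence read (ex 544/em 590 nm). DMSO-only wells served as maximal growth; medium-only wells gave background correction.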

Vibrio anguillarum = test: Antimicrobial activity against Vibrio anguillarum 90-11-287 assessed as reduction in microbial growth after 24 hrs by agar well diffusion assay; assay type: functional, organism-based
In short: (§1)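 Agar well diffusion on Instant Ocean agar (3% Instant Ocean, 3.33 g/L casamino acids, 4 g/L glucose, 10 g/L agar) seeded with pathogen. Wells 4 mm in diameter, 32-38 mm apart, each got 30 µL of a 100 µg/100 µL MeOH solution. Medium and MeOH wells were controls; the positive control was sterile-filtered supernatant of tropodithietic acid-producing Phaeobacter inhibens DSM17395. Incubated 24 h at 25 °C; inhibition zone diameter measured.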

Candida albicans = test: Antifungal activity against Candida albicans IBT 654.38 assessed as reduction in microbial growth after 16 to 24 hrs by agar well diffusion assay; assay type: functional, organism-based; conditions: time 16-24 hrs, in the assay text read “paper disk diffusion assay” for “agar well diffusion assay”
In short: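 Disk diffusion: a glucose–peptone agar base layer (pH 4.8) was inoculated with the yeast. 6 mm paper disks carried 80 µg compound applied in CH2Cl2 and were dried under sterile conditions before placing. Incubated 28 °C for 16–24 h; inhibition zone diameter measured.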

Staphylococcus aureus = test: Antimicrobial activity against Staphylococcus aureus 8325 assessed as reduction in microbial growth after 24 hrs by agar well diffusion assay; assay type: functional, organism-based; in short: as §1

Structure (SMILES) | mortality at 24 h, 10 ug/ml [1] | IC50 (HL-60; hl-60) | Activity (Vibrio anguillarum) | Activity (Candida albicans) | Activity (Staphylococcus aureus) | IC50 (HL-60; Homo sapiens, HL-60, 48 h, read-out: IC50)
COC(=O)[C@H](C)/N=[N+]([O-])/C=C\CCCCCCCCCC(C)C | 100% | Nd(Unstable) | inactive | inactive | inactive | –
CC[C@@H]1[C@@H](C)O[C@@](O)([C@@H](C)[C@H](O)[C@H](C)[C@H]2OC(=O)/C=C/C=C/[C@H](C)[C@@H]([C@@H](C)[C@@H](O)[C@H](C)[C@@]3(O)C[C@@H](O[C@H]4C[C@H](O)[C@H](O)[C@H](C)O4)[C@H](CC)[C@@H](C)O3)OC(=O)/C=C/C=C/[C@@H]2C)C[C@H]1O[C@H]1C[C@H](O)[C@H](O)[C@H](C)O1 | 78% | – | – | – | – | –
COC(=O)[C@H](C)/N=[N+]([O-])/C=C/CCCCCCCCCC(C)C | – | – | inactive | – | inactive | –
CCC(C)CCCCCCCCC/C=C\[N+]([O-])=N\[C@@H](C)C(=O)OC (some centres undefined) | – | – | – | – | – | 2.2 µM
